Source: ChEMBL document CHEMBL1123287, “7-Aroyl-2,3-dihydrobenzo[b]furan-3-carboxylic acids and 7-benzoyl-2,3-dihydrobenzo[b]thiophene-3-carboxylic acids as analgesic agents” (1986)
In brackets after ≈: the same amount, converted by molar mass.

How the values were obtained:
Mus musculus [1] = organism: Mus musculus; assay: Analgesic activity tested by phenylquinone induced writhing test in mice; format: functional
Mus musculus [2] = assay: Compound was tested orally for its ability to induce gastric lesions in fasted mice (8-animals per group); format: functional; settings: Stomach, po
Method in brief: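 Male mice (eight per group) fasted overnight, then dosed orally. Killed 4 h later; stomachs removed, stretched and examined for bleeding mucosal erosions. ED50 is the dose expected to cause observable mucosal damage in 50% of animals, calculated from dose-response lines.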

[3] = molecular target: T1, Prostaglandin E synthase (Bos taurus) (UniProt Q95L14); assay: Ability to inhibit prostaglandin synthetase ([3H]PGE2 synthesis) from [3H]arachidonic acid in bovine seminal vesicles
T1 sequence (whole entry): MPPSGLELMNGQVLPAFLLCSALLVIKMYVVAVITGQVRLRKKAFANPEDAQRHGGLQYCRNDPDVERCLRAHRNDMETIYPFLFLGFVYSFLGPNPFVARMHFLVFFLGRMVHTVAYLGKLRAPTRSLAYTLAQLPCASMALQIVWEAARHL
Method in brief: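 Formation of [³H]-PGE₂ was measured at no fewer than four compound concentrations, each run in duplicate. ID₅₀, the dose expected to give 50% inhibition of prostaglandin synthesis, was read from dose-response lines.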

O=C(c1ccccc1)c1cc(Cl)cc2c1SCC2C(=O)O (stereo not given)
ED50 (Mus musculus [1]): 0.8 mg/kg | ED50 (Mus musculus [2]): 23 mg/kg | ID50 [3]: 0.8 µg/mL (≈ 2.51 µM)

O=C(c1ccccc1)c1cccc2c1OCC2C(=O)O (stereo not given)
ED50 (Mus musculus [1]): 2.8 mg/kg | ID50 [3]: 0.7 µg/mL (≈ 2.61 µM)

O=C(c1cccs1)c1cc(Cl)cc2c1OCC2C(=O)O (stereo not given)
ED50 (Mus musculus [1]): > 4 mg/kg

O=C(c1ccccc1)c1cc(Cl)cc2c1OCC2C(=O)O (stereo not given)
ED50 (Mus musculus [1]): 0.8 mg/kg | ED50 (Mus musculus [2]): 150 mg/kg | ID50 [3]: 0.25 µg/mL (≈ 0.826 µM)

Cc1cc(C(=O)c2ccccc2)c2c(c1)C(C(=O)O)CO2 (stereo not given)
ED50 (Mus musculus [1]): 1.9 mg/kg | ID50 [3]: 2 µg/mL (≈ 7.08 µM)

O=C(c1ccccc1)c1cc(Cl)cc2c1[S+]([O-])CC2C(=O)O (stereo not given)
ED50 (Mus musculus [1]): > 5 mg/kg | ID50 [3]: > 50 µg/mL

O=C(c1ccccc1)c1ccc2c(c1)C(C(=O)O)CS2 (stereo not given)
ED50 (Mus musculus [1]): > 10 mg/kg

O=C(c1ccccc1)c1cc(Br)cc2c1SCC2C(=O)O (stereo not given)
ED50 (Mus musculus [1]): 1.3 mg/kg | ID50 [3]: 1.4 µg/mL (≈ 3.85 µM)

O=C(c1ccc(Cl)cc1)c1cc(Cl)cc2c1OCC2C(=O)O (stereo not given)
ED50 (Mus musculus [1]): > 4 mg/kg

O=C(c1ccccc1)c1cccc2c1SCC2C(=O)O (stereo not given)
ED50 (Mus musculus [1]): 0.6 mg/kg | ED50 (Mus musculus [2]): 13 mg/kg | ID50 [3]: 1.2 µg/mL (≈ 4.22 µM)

O=C(c1ccccc1)c1cccc2c1COC2C(=O)O (stereo not given)
ED50 (Mus musculus [1]): > 16 mg/kg | ID50 [3]: 5 µg/mL (≈ 18.6 µM)

O=C(c1ccccc1)c1cc(Br)cc2c1OCC2C(=O)O (stereo not given)
ED50 (Mus musculus [1]): > 5 mg/kg

O=C(c1ccccc1)c1cc(F)cc2c1OCC2C(=O)O (stereo not given)
ED50 (Mus musculus [1]): 2.9 mg/kg

O=C(c1ccccc1)c1cc(Cl)cc2c1S(=O)(=O)CC2C(=O)O (stereo not given)
ED50 (Mus musculus [1]): > 5 mg/kg | ID50 [3]: > 50 µg/mL

COC(=O)C1COc2c(C(=O)c3ccccc3)cc(Cl)cc21 (stereo not given)
ED50 (Mus musculus [1]): 13 mg/kg

Cc1cc(CC(=O)O)n(C)c1C(=O)c1ccc(Cl)cc1 [ZOMEPIRAC]
ED50 (Mus musculus [1]): 0.6 mg/kg | ED50 (Mus musculus [2]): 8 mg/kg | ID50 [3]: 0.6 µg/mL (≈ 2.06 µM)
